Converted amounts (≈) assume the structure as drawn.
What was measured:
[1] = system: THP-1; test: Antiinflammatory activity against human THP-1 cells assessed as reduction in LPS and BzATP-induced IL-1beta release measured after 50 mins by microplate reader; assay type: functional, cell-based; details: THP-1, 50 min
In short: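 THP-1 cells were differentiated with IFN-γ 10 ng/mL for 48 h and primed with LPS (100 ng/mL final) for 3.5 h at 10k cells/well. Compound was added for 20 min, then BzATP (1 mM final) for 30 min at 37 °C. Supernatant IL-1β was read by human AlphaLISA.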

[2] = target: T1, P2X purinoceptor 7 (Mus musculus, UniProt Q9Z1M0); test: Displacement of [3H]-A-804598 from mouse P2X7 receptor expressed in HEK293 cell membrane by in vitro binding assay; assay type: cell membranes
T1 sequence (Q9Z1M0 whole entry): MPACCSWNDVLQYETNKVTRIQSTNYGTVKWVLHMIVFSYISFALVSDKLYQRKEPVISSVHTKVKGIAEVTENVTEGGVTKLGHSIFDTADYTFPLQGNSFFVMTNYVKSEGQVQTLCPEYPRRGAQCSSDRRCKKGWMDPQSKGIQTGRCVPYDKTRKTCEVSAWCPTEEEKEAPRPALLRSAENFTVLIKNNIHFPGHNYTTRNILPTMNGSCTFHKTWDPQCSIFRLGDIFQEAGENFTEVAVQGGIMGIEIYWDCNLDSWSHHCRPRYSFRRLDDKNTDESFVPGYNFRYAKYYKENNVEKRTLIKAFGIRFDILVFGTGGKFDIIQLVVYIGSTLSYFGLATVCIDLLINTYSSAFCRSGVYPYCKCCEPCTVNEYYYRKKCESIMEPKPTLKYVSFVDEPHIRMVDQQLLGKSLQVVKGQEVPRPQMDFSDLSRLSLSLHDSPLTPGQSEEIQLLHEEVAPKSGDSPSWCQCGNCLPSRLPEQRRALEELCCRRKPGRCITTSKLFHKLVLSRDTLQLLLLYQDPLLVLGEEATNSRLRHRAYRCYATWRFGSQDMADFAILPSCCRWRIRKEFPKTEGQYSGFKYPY

[3] = Inhibition of BzATP-induced current in rat primary microglia cells measured after repeated BzATP treatment at -60 mV at 10 nM by whole cell patch clamp assay relative to control; assay type: functional
In short: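 Rat primary microglia were whole-cell patch-clamped at −60 mV (external pH 7.4 with 1.8 mM CaCl2; CsCl/EGTA internal pH 7.2). Currents came from 10 s applications of 300 μM BzATP, applied repeatedly. Compound was applied by gravity via capillary for 60 s, and inhibition was taken relative to the control response.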

[4] = Inhibition of BzATP-induced IL-1beta in rat primary microglia cells primed with LPS measured after repeated BzATP treatment by microplate reader; assay type: functional, tissue-based
In short: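 Cortical microglia from rat (P3 pups) or mouse were plated 1 day before assay and primed with 3 EU/mL LPS for 3.5 h. Compound was added for 30 min, then BzATP (1 mM) for 30 min at 37 °C. IL-1β was measured by MesoScale assay, normalised to BCA protein, and given as mean ± SD.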

[5] = Thermodynamic solubility of the compound by shake flask HPLC method; assay type: physicochemical; details: read-out: Therm_solubility
In short: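 Thermodynamic solubility was measured by shake flask with HPLC quantification.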

[6] = target: T2, Cytochrome P450 2B6 (Homo sapiens, UniProt P20813); test: Time dependent inhibition of CYP2B6 (unknown origin) upto 25 uM; assay type: ADME
T2 sequence (P20813 whole entry): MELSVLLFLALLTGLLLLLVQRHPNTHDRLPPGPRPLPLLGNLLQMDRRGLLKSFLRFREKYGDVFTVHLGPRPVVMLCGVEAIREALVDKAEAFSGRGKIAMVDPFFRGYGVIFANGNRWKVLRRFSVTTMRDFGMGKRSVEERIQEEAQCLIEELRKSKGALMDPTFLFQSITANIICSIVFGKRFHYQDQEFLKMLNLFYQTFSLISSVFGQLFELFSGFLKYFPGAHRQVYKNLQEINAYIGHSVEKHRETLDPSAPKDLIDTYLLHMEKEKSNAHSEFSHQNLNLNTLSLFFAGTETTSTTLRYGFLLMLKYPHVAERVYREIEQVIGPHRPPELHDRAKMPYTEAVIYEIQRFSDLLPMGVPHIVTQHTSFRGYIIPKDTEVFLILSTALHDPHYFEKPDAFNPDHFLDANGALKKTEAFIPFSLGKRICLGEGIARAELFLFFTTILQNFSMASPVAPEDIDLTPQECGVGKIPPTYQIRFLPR

[7] = Free plasma concentration in rat at 100 mg/kg, po after 1 hr by ex vivo equilibrium dialysis; assay type: ADME, organism-based
In short: (§1)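 Male Sprague–Dawley rats were dosed orally at 1–100 mg/kg, and total plasma concentration was measured at 1 and 2 h. This was multiplied by fraction unbound from ex vivo equilibrium dialysis; mean ± SEM, n = 3 animals.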

[8] = Free plasma concentration in rat at 30 mg/kg, po after 2 hrs by ex vivo equilibrium dialysis; assay type: ADME, organism-based; in short: as §1
[9] = Cmax in male rat at 150 mg/kg, po after 7 days; assay type: ADME, organism-based; set-up: dose 150 mg/kg, time 7 day, route po; details: in vivo
[10] = Tmax in female mouse at 100 mg/kg, po administered as single dose; details: in vivo

Structure (SMILES): O=C(NC[C@H](c1ccc(Cl)cc1)N1CCOCC1)c1sc(-c2ncccn2)nc1C(F)(F)F
- IC50 [1]: 38 nM
- Ki [2]: 180 nM
- inhibition at 0.01 µM [3]: 31%
- IC50 [4]: 38 nM
- solubility thermodynamic [5]: 16 µg/mL (≈ 32.1 µM)
- TDI [6]: Not Active
- Cp(f) [7]: 1.46 µM
- Cp(f) [8]: 0.556 µM
- Cmax [9]: 39.6 µM
- Tmax [10]: 1 h
